Screening data: PubChem, several laboratories
Only some compounds are listed: those with a hit (about 4.7% of all), similar ones and a draw of the others.
RGS4 pot: RGS4 potentiators or activators, primary screen, cell-based, HEK293 M3R inducible RGS4, calcium flux. carbachol calcium flux Fluo4; hits give low values. B-score at 10 µM. actives 0.92% (n = 310,000);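 active means B-score of the integrated calcium signal more than 4 SD below the library mean, with starting fluorescence not abnormally high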;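 further: negative B-score means reduced calcium response which marks RGS4 activation or potentiation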
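System: HEK293 FlpIn-TREx cells, stable M3R, doxycycline-inducible RGS4. Timing: overnight RGS4 induction, 30 min dye load 37 °C, 20 min compound RT. Also added: carbachol, ECmax concentration. Measured by: Fluo4 fluorescence kinetic imaging of calcium. Evaluation: integrated calcium ratio converted to B score.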
MrgX1 agonist: agonists of human MrgX1 receptor, primary screen, HEK293 cells, Fluo-4 calcium flux. Mas-related G-protein coupled receptor member X1 (Homo sapiens), Q96LB2. Fluo-4 calcium fluorescence, agonist mode; hits give high values. B-score at 10 µM. actives 0.44% (n = 310,000);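 active means calcium response B-score plate-corrected fluorescence ratio at least 3 library SD, with starting fluorescence B-score inside 5 SD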
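Test system: HEK293 cells stably expressing human MrgX1 receptor; Input: fifteen thousand cells per well; Dosing: compound delivered in addition one of three; Schedule: overnight seeding, then 1 h dark dye loading; Technique: Fluo-4 NW calcium fluorescence; Measure: B-scored fluorescence response ratio; Controls: positive and negative controls per plate.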
MrgX1 antagonist: antagonists of human MrgX1 receptor, primary screen, HEK293 cells, Fluo-4 calcium flux | BAM8-22 antagonism; hits give low values | B-score at 10 µM | actives 1.3% (n = 310,000) | AID 588676, 2011;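 active means calcium-response B-score plate-corrected more than 3 library SD below zero, starting fluorescence within 5 deviations, no agonist response on first addition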;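 further: peak minus trough fluorescence over baseline after final BAM8-22 challenge near maximal dose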
RGS4 inh: RGS4 inhibitors, primary screen, cell-based, HEK293 M3R inducible RGS4, calcium flux | actives 0.45% (n = 310,000) | Fluo-4 calcium flux; hits give high values; triggered by carbachol at its EC20 | B-score at 10 µM | Regulator of G-protein signaling 4 (Homo sapiens), P49798;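 active means B-score, a plate-corrected calcium signal, over three deviations above library mean, with baseline fluorescence within five deviations of library mean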;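 further: RGS4 expression induced by doxycycline in cells with stable M3 receptor; B-score is computed from the integrated fluorescence ratio over baseline after carbachol; higher B-score means a larger calcium signal and so more RGS4 inhibition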
Target sequence (P49798 whole entry, looked up): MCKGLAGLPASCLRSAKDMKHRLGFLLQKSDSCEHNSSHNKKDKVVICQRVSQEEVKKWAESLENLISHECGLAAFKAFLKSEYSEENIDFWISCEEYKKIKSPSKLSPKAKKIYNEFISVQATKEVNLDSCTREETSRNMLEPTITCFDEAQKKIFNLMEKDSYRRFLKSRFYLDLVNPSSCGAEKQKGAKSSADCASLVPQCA
Cl transport mod: KCC2 cotransporter modulators, thallium flux, primary screen, cell-based, HEK293 KCC2, FluoZin-2 fluorescence, MLSMR | KCC2 cells, thallium flux FluoZin-2 fluorescence | B-score of Tl+ flux slope (higher = more flux/activation; lower = inhibition) at 10 µM | actives 2.2% (n = 190,000);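 active means thallium flux slope and its plate-corrected score both differing from the plate sample mean at a set confidence after two filtering rounds, in either direction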;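 further: slope of fluorescence scaled to starting intensity during 10 to 20 s after thallium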
MrgX1 PAM: positive allosteric modulators of MrgX1, primary screen, HEK293 cells, Fluo-4 calcium flux; Mas-related G-protein coupled receptor member X1 (Homo sapiens), Q96LB2; FDSS; hits give high values; B-score at 10 µM; actives 0.63% (n = 310,000); AID 588675, 2011;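 active means plate-corrected calcium response at least 3 library SD above typical, normal starting fluorescence, not activating the receptor alone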;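 further: compound read alongside a low EC10 to EC30 dose of BAM8-22 agonist; peak minus trough fluorescence over baseline measured at the second addition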
Starred values were filed as active, the others as inactive; i = inactive; . = not tested or not shown.

SMILES | RGS4 pot | MrgX1 agonist | MrgX1 antagonist | RGS4 inh | Cl transport mod | MrgX1 PAM
O=C(Nc1ccccn1)C1CCN(S(=O)(=O)c2ccc(Cl)cc2)CC1 | i | i | i | i | . | i
COc1ccc(C2CC2C(C)=O)cc1 (centres undefined) | i | 30* | i | i | 0.88 | i
COCc1c(C#N)c(NCCc2ccccc2)nc(C)c1[N+](=O)[O-] | i | i | -6.3* | i | 0.66 | i
Cc1ccnc(NS(=O)(=O)c2ccc(NS(=O)(=O)c3cc(Cl)ccc3Cl)cc2)n1 | i | i | i | i | . | i
CCOC(=O)Cc1csc(NC(=S)NC(=O)c2ccccc2Br)n1 | i | i | i | i | 50* | i
Oc1ccccc1-c1cc(C(F)(F)F)[nH]n1 | . | . | . | . | -1.5 | .
CN1/C(=C\C=C(/C#N)C(=O)Nc2ccc(Cl)cc2)C(C)(C)c2ccccc21 | i | i | i | i | i | i
Nc1ccc2c3c(cccc13)C(=O)N(c1ccccc1)C2=O | i | . | . | i | i | .
O=C(CCS(=O)(=O)c1ccc(Cl)cc1)Nc1nc(-c2ccncc2)cs1 | i | i | i | i | . | i
CC12CC3CC(C)(C1)CC(C(=O)NC(=S)N1CCOCC1)(C3)C2 | i | i | i | i | 5* | i
Cc1ccc(O)c(NC(=O)c2ccc3c(c2)C(=O)N(Cc2ccco2)C3=O)c1 | i | i | i | i | . | i
N/C(=N\OC(=O)COc1ccc(Br)cc1)c1ccncc1 | i | i | -6* | i | 0.067 | i
Cc1cccc(N(CC(=O)NCC2CCCO2)C(=O)CCC(=O)Nc2nccs2)c1 (centres undefined) | i | i | i | i | . | i
O=C(NCC(=O)N(c1ccccc1F)C(C(=O)NC1CCCC1)c1ccncc1)c1ccco1 (centres undefined) | i | i | i | i | . | i
Cc1ccc(NCc2nc(SCC(=O)Nc3ccccc3)n[nH]2)cc1 | i | i | i | i | . | i
CCOc1ccc(-c2[nH]ncc2-c2ccc(Cl)cc2)c(O)c1 | i | i | -13* | i | . | 13*
COC(=O)c1[nH]c2cc(C)ccc2c1NC(=O)CN1CCCc2ccccc21 | -7.3* | i | i | i | -0.13 | i
Cc1ccc(OCC(=O)N/N=C\c2cccs2)c([N+](=O)[O-])c1 | i | i | i | i | -0.75 | i
NC(c1ccccc1)c1ccncc1 (centres undefined) | i | i | i | i | . | i
O=C(c1ccncc1)N1N=C(C2CCCCC2)CC1(O)C(F)(F)F (centres undefined) | -7.4* | i | i | i | 0.0083 | i
CCOCCCNS(=O)(=O)c1ccc(NC(=O)C2CC(=O)N(c3ccc(C)cc3)C2)cc1 (centres undefined) | i | i | i | i | -0.72 | i
COc1ccc(C(=O)NC(=S)NNC(=O)c2ccc(NC(=O)C(C)C)cc2)cc1 | i | i | -5.8* | i | 0.2 | i
OC(CCN1CCCCC1)(c1ccccc1)C1CCCCC1 (centres undefined) | i | i | i | i | -0.24 | i
COCCN(C(=O)CSc1nnc(-c2ccc(C)cc2)n1N)c1c(N)n(Cc2ccccc2)c(=O)[nH]c1=O | i | i | i | i | . | i
O=C(c1cc(-c2cccs2)nn1-c1ccccc1)N1CCN(S(=O)(=O)c2ccccc2)CC1 | -7.2* | i | i | i | . | i
CCSCCOC(=O)C1=C(C)N(C)C(=O)NC1c1cc(OC)ccc1OC (centres undefined) | i | i | i | i | 4.2* | i
